Screens: PubChem BioAssay, The Scripps Research Institute Molecular Screening Center
Sampled rows, rich in hits. Any-hit rate of the full collection: about 1.8%.
CHRM5 agonist: CHRM5 agonism in calcium assay. P08912. CHO-K1 hM5 cells, Fluo-8 calcium fluorescence; 0% DMSO wells, 100% maximal acetylcholine response. activation, % at 3 µM. 0.19% of 360,000 active. AID 624037;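 active means activation above the run's mean over test compounds plus 3 SD, cut at about 23% in these data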;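 further: signal is peak over basal fluorescence ratio across the kinetic read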
Target sequence (P08912 whole entry, looked up): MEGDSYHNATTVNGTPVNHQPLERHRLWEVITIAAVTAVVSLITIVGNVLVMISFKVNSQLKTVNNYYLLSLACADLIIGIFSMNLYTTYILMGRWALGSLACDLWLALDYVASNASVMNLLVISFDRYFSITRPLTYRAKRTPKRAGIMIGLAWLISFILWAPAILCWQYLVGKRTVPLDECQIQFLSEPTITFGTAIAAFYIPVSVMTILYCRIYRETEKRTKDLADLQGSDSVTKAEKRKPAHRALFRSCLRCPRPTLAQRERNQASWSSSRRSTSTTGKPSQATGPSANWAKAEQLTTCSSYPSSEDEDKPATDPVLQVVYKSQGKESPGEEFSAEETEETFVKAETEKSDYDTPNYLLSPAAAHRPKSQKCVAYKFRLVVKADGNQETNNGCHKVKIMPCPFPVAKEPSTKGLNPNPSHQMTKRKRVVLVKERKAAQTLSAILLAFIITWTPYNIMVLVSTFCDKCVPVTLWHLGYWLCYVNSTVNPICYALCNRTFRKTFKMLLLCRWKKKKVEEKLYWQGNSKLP
M4 ag: CHRM4 agonism in calcium assay; P08173; CHO-K1 hM4/Gqi5, Fluo-8 calcium fluorescence; vehicle 0%, full acetylcholine response 100%; activation, % at 3 µM; 0.14% of 360,000 active; AID 624127;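 active means activation above the run mean over all test wells plus 3 SD, cut at about 32% in these data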;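 further: peak over basal fluorescence ratio per well then scaled between controls; 0% = DMSO wells and 100% = acetylcholine at EC100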
CHRM4 antagonist: blocks acetylcholine activation of human M4 receptor | P08173 | CHO-hM4 cells, ACh EC80, Fluo-8 calcium fluorescence | inhibition, % at 3 µM | 0.73% of 360,000 active | AID 624125;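 active means inhibition above its plate's cutoff, the mean inhibition of sample wells plus 3 SD, cut at about 27% in these data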;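 further: 0% = acetylcholine EC80 with DMSO and 100% = DMSO without agonist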
CHRM5 PAM: CHRM5 positive allosteric modulation; P08912; CHO-K1 hM5, Fluo-8 calcium, ACh EC20 PAM; 0% = ACh EC20, 100% = ACh EC100; activation, % at 3 µM; 0.3% of 360,000 active; AID 624038;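 active means activation above the run cutoff, the mean activation of all test compounds plus 3 SD, cut at about 18% in these data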
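System – CHO-K1 hM5 cells · Compound – 3 µM, single dose · Incubation – compound preincubation 140 s before EC20 acetylcholine addition · Technique – Fluo-8 calcium fluorescence · Measure – Max/basal fluorescence ratio as % of EC20–EC100 ACh window · Benchmarks – low control EC20 acetylcholine (0%), high control EC100 acetylcholine (100%) · Replication – singlicate, one well per test compound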
M5 antag: antagonists of human muscarinic M5 receptor (CHRM5); P08912; CHO-hM5 cells, Fluo-8 calcium fluorescence, ACh EC80; inhibition, % at 3 µM; 0.59% of 360,000 active;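 active means inhibition above a per-plate cutoff, the mean of that plate's test compounds plus 3 SD, cut at about 27% in these data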;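 further: 0% = acetylcholine EC80 with DMSO and 100% = DMSO without agonist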
CHRM4 PAM: CHRM4 positive allosteric modulation; 0.4% of 360,000 active; P08173; activation, % at 3 µM; CHO-K1 hM4/Gqi5, Fluo-8 calcium fluorescence, ACh EC20; 0% = ACh EC20, 100% = maximal ACh; AID 624126;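 active means activation above its plate's cutoff, the mean activation of sample wells plus 3 SD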
Numbers without * were called inactive.

SMILES	CHRM5 agonist	M4 ag	CHRM4 antagonist	CHRM5 PAM	M5 antag	CHRM4 PAM
FC(F)(F)c1cc(Cl)c2nc(-c3ccco3)c(Cc3ccccc3C(F)(F)F)n2c1	3.6	4.0	45.0*	5.2	1.5	-9.3
O=C1c2cccnc2C(=O)N1Cc1ccc(S(=O)(=O)N2CCN(c3ccccc3)CC2)cc1	-1.1	1.1	-3.2	2.7	11.0	-4.4
Nc1c(C(=O)c2ccccc2)sc2nsc(SCCN3CCCC3)c12	31.6*	14.9	16.6	-11.0	23.6	-16.9
CCc1cccc(CC)c1N1C(=O)COCC1=O	-1.0	0.3	-3.3	-1.6	6.3	-3.3
COc1ccc(CN(C)C(=O)c2ccc(OCC(=O)Nc3cccc(C(F)(F)F)c3)c(OC)c2)cc1	5.3	16.0	30.8*	-12.8	15.8	-12.1
Cc1cccc(Nc2ncccc2C(=O)NCc2cccs2)c1C	4.1	6.4	37.7*	-2.0	19.4	18.6
O=C1c2ccccc2CCc2ccccc21	-3.0	-0.6	-5.8	2.1	8.3	6.0
Nc1ncnc2c1ncn2C1OC(C(=O)NC2CC2)C(O)C1O (centres undefined)	-0.1	0.2	36.3*	2.4	2.1	-8.4
Cn1ccc(C(=O)OCC(=O)Nc2cccc(Cl)c2)n1	0.4	1.6	-0.9	0.5	5.7	-1.5
O=C1CCC(C(=O)N2CCCO2)CN1Cc1cccc(C(F)(F)F)c1 (centres undefined)	-2.2	1.6	-10.1	19.0*	-29.8	18.7*
COc1ccc(-c2csc(N(CCCN(C)C)C(=O)c3cccs3)n2)cc1	-4.4	8.7	-1.9	-16.0	37.9*	-13.7
CCc1cccc(NC(=O)Cn2cc(C=O)c3ccccc32)c1	2.9	15.5	7.8	-27.0	17.4	-19.1
Cc1ccc(C(C(=O)NCC2CCCO2)N(C(=O)c2snc(C(N)=O)c2N)c2ccc(C)c(C)c2)o1 (centres undefined)	1.1	4.1	9.4	0.6	8.9	-7.2
Cc1cc(C)n2nc(SCCOc3ccccc3)nc2n1	0.7	1.8	-21.8	3.4	5.4	21.4*
CCCC1C(=O)Nc2ccccc2N1C(=O)c1cccc(C)c1 (centres undefined)	-10.2	1.5	45.0*	-21.4	29.1*	-17.9
COc1cc(/C=N/NC(=O)c2nc3ccccn3c2C)cc(OC)c1O	1.9	1.2	-2.0	18.6*	-4.5	-3.7
Cc1ccc(-c2nc3sc(C(N)=O)c(N)c3c3c2CCCC3)cc1	-0.4	-2.2	99.5*	-12.4	10.2	-17.6
COc1ccc(CCNc2nc(C)nc3c2oc2ccccc23)cc1OC	7.4	21.1	22.7	-20.7	32.5*	-17.1
CCOCCc1nnc(NC(=O)c2cc(OC)c(OC)cc2[N+](=O)[O-])s1	2.9	0.8	2.8	0.9	7.2	1.2
CCC(=O)Nc1ccc(N2CCN(S(C)(=O)=O)CC2)cc1	2.5	-0.3	0.0	3.0	4.5	-7.1
COc1ccc(N2CCOCC2)c(NC(=O)c2ccco2)c1	-1.9	1.4	2.3	0.7	15.4	-1.8
O=C(Nc1ccc(-c2ccco2)cc1)C1CCCN(Cc2ccco2)C1 (centres undefined)	-2.3	2.0	9.2	-4.2	5.2	-0.8
CCOC(=O)C1CCCN(c2cc(=O)n(Cc3ccc(F)cc3)c(=O)[nH]2)C1 (centres undefined)	23.9*	3.9	3.9	-2.6	-6.1	0.1
O=C(NCc1ccccn1)c1ccc(OC2CCN(Cc3cccs3)CC2)cc1	-8.9	2.1	9.6	2.1	-4.0	-7.4
Cc1onc(-c2ccccc2)c1C(=O)NNC(=S)NC(=O)c1ccc(Br)cc1	34.6*	60.6*	2.9	-14.0	-4.8	-11.2
SMILES	CHRM5 agonist	M4 ag	CHRM4 antagonist	CHRM5 PAM	M5 antag	CHRM4 PAM
CCN(C(=O)COC(=O)/C=C/c1cccc(Br)c1)C1CCS(=O)(=O)C1 (centres undefined)	-2.4	2.0	-0.6	1.8	-2.5	-3.8
COc1ccc(-c2nnc(SCC(=O)Nc3ccc(C(=O)O)cc3)n2-c2ccc(Cl)cc2)cc1	-0.7	0.3	-9.4	-3.4	-0.3	13.2*
CCCCCCC(=O)NNC(=O)CC(=O)Nc1ccccc1C(=O)O	2.8	0.2	0.0	0.8	5.7	46.3*
CN(C/C=C/c1ccccc1[N+](=O)[O-])Cc1ccccc1	-21.7	0.3	35.3*	-17.8	11.3	-14.6
CN1CCN(C(=O)/C(=C/c2ccccc2)c2ccccc2)CC1	-12.4	0.8	53.5*	-18.0	27.6*	-33.2
O=C(NCc1ccccc1)C(c1ccccc1)n1c(C2CC2)nc2ccccc21 (centres undefined)	-5.3	3.9	-12.3	-3.5	-5.8	4.0
Cc1cc(CNC[C@H]2O[C@@H](n3cnc(C(N)=O)n3)[C@H](O)[C@@H]2O)c(C)n1-c1cccnc1	3.1	-0.5	-8.0	-1.4	-6.6	2.6
O=C(CCCCN1CCCCC1)c1ccccc1	-5.0	9.6	3.8	-4.5	9.9	-20.9
Cc1cc(NC(=O)CSc2ccc3nnc(CCNC(=O)c4ccccc4)n3n2)no1	-7.4	0.9	-3.0	-3.9	0.6	30.4*
CC(NC(=O)c1ccccc1)C(=O)OCn1nnc2ccccc2c1=O (centres undefined)	-3.5	1.3	-14.1	20.4*	-8.0	11.8
OC(CNCCC1C=Nc2ccccc21)Cn1c2ccc(Cl)cc2c2cc(Cl)ccc21 (centres undefined)	8.8	18.5	36.6*	2.2	6.3	-11.2
COc1ccc(-n2nnnc2C(c2cccs2)N2CCN(C/C=C/c3ccccc3)CC2)cc1 (centres undefined)	-6.8	0.3	15.4	-22.5	46.9*	-14.2
Cc1ccc2nc(NC(=O)C3CCN(S(=O)(=O)c4cc([N+](=O)[O-])ccc4Cl)CC3)sc2c1	-2.3	7.6	25.7	-13.1	30.2*	-8.8
CCOC(=O)CC[C@H](NC(=O)Cn1cnc2c(SC)nc(N)nc21)C(=O)OCC	-0.7	0.1	2.6	-2.5	-1.0	-2.4
COc1cc(/C=C2\S/C(=N/S(=O)(=O)c3ccc(C)cc3)NC2=O)c([N+](=O)[O-])cc1OC	-1.0	-0.3	13.0	7.2	-5.2	4.3
CC(C)CC(=O)C1=C(O)C(=O)N(Cc2ccccc2)C1c1ccccc1 (centres undefined)	2.7	0.3	2.5	2.9	8.7	-4.2
COC(=O)C1CCN(Cc2c(C(=O)N3C[C@@H](C)O[C@@H](C)C3)nc3ccc(Cl)cn23)CC1	-1.8	-0.2	-8.5	19.2*	-17.7	11.7
